# Measurements from ChEMBL document CHEMBL4130562, “Design, Synthesis, and Antibacterial Evaluation of Oxazolidinones with Fused Heterocyclic C-Ring Substructure” (ACS Med Chem Lett, 2017).
# Assays:
# Staphylococcus aureus [1] = test: Antibacterial activity against methicillin-resistant Staphylococcus aureus 1201984 by microbroth dilution method; type: functional
# Enterococcus faecalis = test: Antibacterial activity against Enterococcus faecalis ATCC 29212 by microbroth dilution method; type: functional
# Staphylococcus aureus [2] = test: Antibacterial activity against Staphylococcus aureus ATCC 6538P by microbroth dilution method; type: functional
# Haemophilus influenzae = test: Antibacterial activity against Haemophilus influenzae ATCC 49247 by microbroth dilution method; type: functional
# Staphylococcus aureus [3] = test: Antibacterial activity against Staphylococcus aureus ATCC 33591 by microbroth dilution method; type: functional
# Staphylococcus aureus [4] = test: Antibacterial activity against Staphylococcus aureus ATCC 29213 by microbroth dilution method; type: functional
# Staphylococcus aureus [5] = test: Antibacterial activity against linezolid-resistant Staphylococcus aureus by microbroth dilution method; type: functional
# Enterococcus faecium = test: Antibacterial activity against Enterococcus faecium 19434 by microbroth dilution method; type: functional
# Streptococcus pneumoniae = test: Antibacterial activity against Streptococcus pneumoniae 55143 by microbroth dilution method; type: functional
# Streptococcus pyogenes = test: Antibacterial activity against Streptococcus pyogenes ATCC 19615 by microbroth dilution method; type: functional
# [6] = tested on: Staphylococcus epidermidis; test: Antibacterial activity against Staphylococcus epidermidis ATCC 14990 by microbroth dilution method; type: functional
# [7] = Lipophilicity, log D of the compound at pH 7.4; type: physicochemical; details: buffer
# [8] = Solubility in pH 6.8 buffer; type: physicochemical
# In short: (§1)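 Aqueous solubility was measured in buffers at pH 1.2 and pH 6.8 and reported in μg/mL.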
# CYP1A2 = biological target: T1, CYP1A2 (Homo sapiens, UniProt P05177); test: Inhibition of CYP1A2 (unknown origin) at 10 uM; type: ADME
# T1 sequence (P05177 whole entry): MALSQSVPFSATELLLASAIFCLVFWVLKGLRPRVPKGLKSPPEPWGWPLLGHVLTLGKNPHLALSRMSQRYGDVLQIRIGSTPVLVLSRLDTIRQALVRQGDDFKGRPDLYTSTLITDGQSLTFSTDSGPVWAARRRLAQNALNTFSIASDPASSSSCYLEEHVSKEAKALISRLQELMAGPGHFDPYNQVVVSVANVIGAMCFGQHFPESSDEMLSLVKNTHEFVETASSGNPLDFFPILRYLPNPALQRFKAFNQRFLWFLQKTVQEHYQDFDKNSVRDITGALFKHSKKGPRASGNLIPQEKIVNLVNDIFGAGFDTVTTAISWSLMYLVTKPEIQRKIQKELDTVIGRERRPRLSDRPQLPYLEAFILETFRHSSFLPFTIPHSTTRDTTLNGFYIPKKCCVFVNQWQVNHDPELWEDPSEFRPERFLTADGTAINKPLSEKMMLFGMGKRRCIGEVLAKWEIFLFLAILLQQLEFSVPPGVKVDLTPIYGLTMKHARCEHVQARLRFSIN
# In short: (§2)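 Each test compound was tested at a single concentration of 10 μM against CYP1A2, 2C8, 2C9, 2C19, 2D6 and 3A4. Results are reported as percent inhibition.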
# CYP2D6 = CYP2D6 (Homo sapiens, UniProt P10635); test: Inhibition of CYP2D6 (unknown origin) at 10 uM; type: ADME; in short: as §2
# [9] = Solubility in pH 1.2 buffer; type: physicochemical; in short: as §1
# CYP2C19 = CYP2C19 (Homo sapiens, UniProt P33261); test: Inhibition of CYP2C19 (unknown origin) at 10 uM; type: ADME; in short: as §2
# CYP2C9 = CYP2C9 (Homo sapiens, UniProt P11712); test: Inhibition of CYP2C9 (unknown origin) at 10 uM; type: ADME; in short: as §2
# [10] = Metabolic stability in mouse liver microsomes assessed as parent compound remaining level; type: ADME, microsome
# In short: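 Compound was incubated with mouse liver microsomes to assess phase I metabolism. Read-out is percent of parent compound remaining.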
# CYP3A4 = CYP3A4 (Homo sapiens, UniProt P08684); test: Inhibition of CYP3A4 (unknown origin) at 10 uM; type: ADME; in short: as §2
# CYP2C8 = biological target: T2, CYP2C8 (Homo sapiens, UniProt P10632); test: Inhibition of CYP2C8 (unknown origin) at 10 uM; type: ADME; in short: as §2
# T2 sequence (P10632 whole entry): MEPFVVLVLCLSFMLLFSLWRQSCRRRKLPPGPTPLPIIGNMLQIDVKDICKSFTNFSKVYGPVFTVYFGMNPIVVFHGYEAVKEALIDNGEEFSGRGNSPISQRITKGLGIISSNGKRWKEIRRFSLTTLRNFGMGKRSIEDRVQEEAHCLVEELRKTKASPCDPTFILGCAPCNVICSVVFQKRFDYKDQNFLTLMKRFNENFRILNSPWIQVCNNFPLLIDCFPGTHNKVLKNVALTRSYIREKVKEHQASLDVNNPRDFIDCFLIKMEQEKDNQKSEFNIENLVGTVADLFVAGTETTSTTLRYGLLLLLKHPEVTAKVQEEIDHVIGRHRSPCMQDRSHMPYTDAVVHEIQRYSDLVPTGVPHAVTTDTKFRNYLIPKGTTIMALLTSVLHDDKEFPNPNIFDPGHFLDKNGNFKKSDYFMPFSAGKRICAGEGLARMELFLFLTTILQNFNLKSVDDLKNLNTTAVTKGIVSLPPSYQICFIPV
# Chain of CYP2C9 (P11712 whole entry): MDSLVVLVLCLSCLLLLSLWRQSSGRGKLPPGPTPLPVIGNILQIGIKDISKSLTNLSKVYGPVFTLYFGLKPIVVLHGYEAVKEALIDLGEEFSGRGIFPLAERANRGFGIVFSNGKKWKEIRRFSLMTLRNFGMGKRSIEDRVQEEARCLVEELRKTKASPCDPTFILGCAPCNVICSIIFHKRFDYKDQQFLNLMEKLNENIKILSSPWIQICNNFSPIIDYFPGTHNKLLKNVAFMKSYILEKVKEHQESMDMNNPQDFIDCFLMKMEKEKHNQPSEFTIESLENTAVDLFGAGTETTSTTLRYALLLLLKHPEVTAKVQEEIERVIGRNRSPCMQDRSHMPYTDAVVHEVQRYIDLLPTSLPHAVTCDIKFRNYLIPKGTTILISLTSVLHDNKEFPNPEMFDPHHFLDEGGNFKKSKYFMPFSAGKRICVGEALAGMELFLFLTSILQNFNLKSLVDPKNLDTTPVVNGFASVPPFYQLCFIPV
# Chain of CYP2D6 (P10635 whole entry): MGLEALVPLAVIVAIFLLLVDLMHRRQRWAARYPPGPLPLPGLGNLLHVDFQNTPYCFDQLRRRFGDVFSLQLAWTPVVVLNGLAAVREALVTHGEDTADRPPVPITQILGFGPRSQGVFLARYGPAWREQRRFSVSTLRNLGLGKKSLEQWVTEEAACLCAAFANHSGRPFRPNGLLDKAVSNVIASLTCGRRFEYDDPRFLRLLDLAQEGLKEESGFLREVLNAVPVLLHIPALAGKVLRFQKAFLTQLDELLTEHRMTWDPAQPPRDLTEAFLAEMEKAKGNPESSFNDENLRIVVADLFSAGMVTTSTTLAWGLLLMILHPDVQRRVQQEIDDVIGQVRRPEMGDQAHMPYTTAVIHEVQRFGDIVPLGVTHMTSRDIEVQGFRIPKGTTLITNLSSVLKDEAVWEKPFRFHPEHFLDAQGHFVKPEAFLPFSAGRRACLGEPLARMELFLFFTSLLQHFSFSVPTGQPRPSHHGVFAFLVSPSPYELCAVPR
# Chain of CYP2C19 (P33261 whole entry): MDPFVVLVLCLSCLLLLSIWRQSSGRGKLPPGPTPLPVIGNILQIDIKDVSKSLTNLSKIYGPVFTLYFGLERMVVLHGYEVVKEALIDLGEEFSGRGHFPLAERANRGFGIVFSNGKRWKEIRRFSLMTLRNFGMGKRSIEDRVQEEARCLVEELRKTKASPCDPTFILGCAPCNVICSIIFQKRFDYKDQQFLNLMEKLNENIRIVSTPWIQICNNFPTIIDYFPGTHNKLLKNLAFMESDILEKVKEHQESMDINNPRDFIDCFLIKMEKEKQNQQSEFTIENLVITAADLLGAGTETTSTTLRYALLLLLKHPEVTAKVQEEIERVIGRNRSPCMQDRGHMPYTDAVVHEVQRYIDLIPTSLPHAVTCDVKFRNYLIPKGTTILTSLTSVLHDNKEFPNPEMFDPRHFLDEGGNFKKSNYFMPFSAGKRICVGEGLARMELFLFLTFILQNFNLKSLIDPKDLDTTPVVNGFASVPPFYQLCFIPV
# Chain of CYP3A4 (P08684 whole entry): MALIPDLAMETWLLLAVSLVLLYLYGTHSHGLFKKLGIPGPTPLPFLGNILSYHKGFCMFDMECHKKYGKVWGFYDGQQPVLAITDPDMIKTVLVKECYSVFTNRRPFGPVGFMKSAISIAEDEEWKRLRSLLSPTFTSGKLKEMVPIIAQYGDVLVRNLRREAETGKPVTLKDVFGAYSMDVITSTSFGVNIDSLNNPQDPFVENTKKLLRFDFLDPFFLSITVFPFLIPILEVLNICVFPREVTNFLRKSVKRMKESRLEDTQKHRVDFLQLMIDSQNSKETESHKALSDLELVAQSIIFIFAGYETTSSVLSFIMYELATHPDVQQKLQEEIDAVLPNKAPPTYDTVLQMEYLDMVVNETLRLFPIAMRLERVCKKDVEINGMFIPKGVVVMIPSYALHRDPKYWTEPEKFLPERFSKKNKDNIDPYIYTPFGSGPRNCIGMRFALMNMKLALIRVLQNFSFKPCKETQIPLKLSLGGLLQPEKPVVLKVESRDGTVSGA
SMILES,MIC (Staphylococcus aureus [1]) [µg/mL],MIC (Enterococcus faecalis) [µg/mL],MIC (Staphylococcus aureus [2]) [µg/mL],MIC (Haemophilus influenzae) [µg/mL],MIC (Staphylococcus aureus [3]) [µg/mL],MIC (Staphylococcus aureus [4]) [µg/mL],MIC (Staphylococcus aureus [5]) [µg/mL],MIC (Enterococcus faecium) [µg/mL],MIC (Streptococcus pneumoniae) [µg/mL],MIC (Streptococcus pyogenes) [µg/mL],MIC [6] [µg/mL],other results
COC(=O)NC[C@H]1CN(c2ccc(-c3ccc4c(c3)NC(=O)CO4)c(F)c2)C(=O)O1,0.06,0.06,0.06,0.125,0.125,0.125,0.5,0.06,0.06,0.06,0.06,–
CC(=S)NC[C@H]1CN(c2ccc(-c3ccc4c(c3)NC(=O)CO4)c(F)c2)C(=O)O1,0.06,0.06,0.06,0.125,0.125,0.06,0.125,0.06,0.06,0.06,0.06,–
CC(=O)NC[C@H]1CN(c2ccc(-c3ccc4c(c3)NC(=O)CO4)c(F)c2)C(=O)O1,0.5,0.03,0.125,0.25,0.5,0.125,1,0.03,0.06,0.06,0.06,logD [7]: 1.9; solubility [8]: 15 µg/mL; inhibition at 10 µM (CYP1A2): 6%; inhibition at 10 µM (CYP2D6): 10%; solubility [9]: 22 µg/mL; inhibition at 10 µM (CYP2C19): 20%; inhibition at 10 µM (CYP2C9): 13%; Stability [10]: 84%; inhibition at 10 µM (CYP3A4): 0%; inhibition at 10 µM (CYP2C8): 12%
CS(=O)(=O)NC[C@H]1CN(c2ccc(-c3ccc4c(c3)NC(=O)CO4)c(F)c2)C(=O)O1,1,0.25,0.25,0.5,1,8,8,0.125,0.25,0.25,0.5,–
O=C1COc2ccc(-c3ccc(N4C[C@H](CO)OC4=O)cc3F)cc2N1,0.5,< 0.06,< 0.06,0.5,0.5,0.125,1,< 0.06,< 0.06,< 0.06,< 0.06,logD [7]: 1.9; solubility [8]: 5.2 µg/mL; inhibition at 10 µM (CYP1A2): 4%; inhibition at 10 µM (CYP2D6): 4%; solubility [9]: 4.4 µg/mL; inhibition at 10 µM (CYP2C19): 29%; inhibition at 10 µM (CYP2C9): 12%; Stability [10]: 113%; inhibition at 10 µM (CYP3A4): 0%; inhibition at 10 µM (CYP2C8): 0%
Cl.N=C(N)NC[C@H]1CN(c2ccc(-c3ccc4c(c3)NC(=O)CO4)c(F)c2)C(=O)O1,> 32,> 32,> 32,> 32,> 32,> 32,> 32,> 32,> 32,> 32,> 32,–
C[C@H]1COc2c(N3CCN(C)CC3)c(F)cc3c(=O)c(C(=O)O)cn1c23.C[C@H]1COc2c(N3CCN(C)CC3)c(F)cc3c(=O)c(C(=O)O)cn1c23.O [LEVOFLOXACIN],16,0.25,0.125,0.06,0.25,0.125,> 32,4,0.125,0.06,0.5,–
